Compound activity (PubChem BioAssay)
SKN-1 inh = C. elegans SKN-1 inhibition; C. elegans VP596 Pgst-4::GFP/RFP ratio, acrylamide-induced, 24 h; inhibition, % at 21.8 µM; actives 0.49% (n = 360,000);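 active = interference check ratio from 0.5 to 1.5 plus GFP to RFP signal ratio inhibition reaching or exceeding a fixed threshold, cut at about 30% in these data, passing the limit was not always enough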
p-CIP stab down = compounds decreasing mouse p/CIP protein stability | AID 1984 | actives 0.01% (n = 290,000) | Q05BA5 | F442A p/CIP-EGFP cells, EGFP fluorescence, 16 h | decrease of EGFP signal, % at 10 µM;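 active = EGFP signal decrease of at least 30% at 10 µM or well 3 SD below plate mean, unless failing retest; inactive = the rest, including hits failing retest or dose response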
Target sequence (Q05BA5 1-1403): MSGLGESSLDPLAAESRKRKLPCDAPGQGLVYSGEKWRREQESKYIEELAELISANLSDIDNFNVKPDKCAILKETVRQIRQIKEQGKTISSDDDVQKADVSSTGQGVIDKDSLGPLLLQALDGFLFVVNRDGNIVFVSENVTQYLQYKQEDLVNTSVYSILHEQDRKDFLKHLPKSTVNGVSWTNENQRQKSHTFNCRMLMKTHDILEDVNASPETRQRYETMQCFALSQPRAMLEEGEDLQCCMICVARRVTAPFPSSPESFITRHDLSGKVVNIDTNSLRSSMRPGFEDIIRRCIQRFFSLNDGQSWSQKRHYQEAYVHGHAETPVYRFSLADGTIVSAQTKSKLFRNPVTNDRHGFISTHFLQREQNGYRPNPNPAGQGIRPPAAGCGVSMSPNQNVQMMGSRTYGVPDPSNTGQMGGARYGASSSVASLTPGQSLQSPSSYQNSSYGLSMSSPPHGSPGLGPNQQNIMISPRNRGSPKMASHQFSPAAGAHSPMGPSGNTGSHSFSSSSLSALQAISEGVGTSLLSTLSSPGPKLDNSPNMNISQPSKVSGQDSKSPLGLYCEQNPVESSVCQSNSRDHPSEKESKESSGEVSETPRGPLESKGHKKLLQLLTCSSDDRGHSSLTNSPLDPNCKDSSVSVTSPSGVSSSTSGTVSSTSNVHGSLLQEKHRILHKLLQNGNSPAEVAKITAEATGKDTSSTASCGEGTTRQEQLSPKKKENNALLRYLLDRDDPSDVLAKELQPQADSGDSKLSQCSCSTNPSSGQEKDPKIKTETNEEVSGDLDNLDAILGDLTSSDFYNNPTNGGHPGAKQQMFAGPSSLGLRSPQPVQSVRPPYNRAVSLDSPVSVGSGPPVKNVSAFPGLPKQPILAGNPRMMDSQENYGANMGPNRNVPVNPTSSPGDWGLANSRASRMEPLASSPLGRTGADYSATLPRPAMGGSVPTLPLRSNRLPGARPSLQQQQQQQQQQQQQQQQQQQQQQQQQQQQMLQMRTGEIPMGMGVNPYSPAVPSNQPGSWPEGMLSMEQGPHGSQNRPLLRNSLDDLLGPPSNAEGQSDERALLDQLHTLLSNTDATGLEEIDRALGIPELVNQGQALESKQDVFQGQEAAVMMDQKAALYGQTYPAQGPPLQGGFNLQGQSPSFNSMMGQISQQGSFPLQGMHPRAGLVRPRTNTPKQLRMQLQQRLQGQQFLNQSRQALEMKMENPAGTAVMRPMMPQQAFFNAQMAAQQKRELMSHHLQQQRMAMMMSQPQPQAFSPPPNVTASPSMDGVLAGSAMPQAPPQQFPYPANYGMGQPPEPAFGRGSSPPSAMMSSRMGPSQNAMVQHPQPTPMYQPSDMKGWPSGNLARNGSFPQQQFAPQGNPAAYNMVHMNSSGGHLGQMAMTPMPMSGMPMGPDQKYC
MsrA act = activates bovine MsrA enzyme | purified bovine MsrA, absorbance read-out | activation, % at 10.6 µM | actives 0.3% (n = 360,000) | AID 602163; in the data active = activation above about 7.5%
MsrA inh = bovine MsrA inhibition | purified bovine MsrA, absorbance read-out | inhibition, % at 15.5 µM | actives 0.75% (n = 360,000) | AID 651718
MT1-MMP act inh = inhibitors of human MT1-MMP activation. P50281. HT1080 RFP-PRO-GFP cells, GFP/RFP ratio fluorescence, overnight; percent of plate control window, DMSO zero. GFP/RFP ratio change, % at 20 µM. actives 0.061% (n = 360,000). AID 651647;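 active = GFP/RFP ratio change of at least 30% with cell ATP level not reduced by more than half and red fluorescence within 50% of control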
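Test system: HT1080 RFP-PRO-GFP cells; Benchmarks: DMSO and RFP-L50D-GFP cell wells; Timing: cells overnight before dosing, compound overnight, 37 °C, 5% CO2; Compound: one 20 µM compound dose with 1% DMSO; Read-out: GFP/RFP fluorescence ratio.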
MsrA conf = bovine MsrA inhibition, confirmed | shares compounds with MsrA inh | purified bovine MsrA, absorbance read-out | inhibition, % at 15.5 µM | actives 41% (n = 2,300) | AID 651822;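 also: coupled to thioredoxin reductase with NADPH and selenocystamine and DMSO as substrate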
Each line names hits and unclear results; the compound was inactive in the other large screens (follow-up assays come after a bar, where shown). Only some compounds are listed: those with a hit (about 1.6% of all), similar ones and a draw of the others. Rule as the data show it, unless noted: active = inhibition above about 4.5%; inactive = the rest.

CCCN1CCCCC(NC(=O)c2ccc(F)c(F)c2)C1=O (stereo not drawn)	none (no result: SKN-1 inh, p-CIP stab down, MsrA act, MT1-MMP act inh)
COc1ccc(-c2ccc3c(n2)CCCN3S(=O)(=O)c2cccs2)cc1	none (no result: SKN-1 inh, p-CIP stab down, MsrA act, MT1-MMP act inh)
CC(C)[C@H](NC(=O)c1ccccc1)C(=O)N1CCC[C@H]1C(=O)NCCc1ccccc1Cl	none (no result: SKN-1 inh, p-CIP stab down, MsrA act, MT1-MMP act inh)
O=C(COC(=O)CCc1ccc(S(=O)(=O)N2CCOCC2)cc1)Nc1ncc(C(F)(F)F)cc1Cl	none
O=C(N/N=C/c1ccc2c(c1)OCO2)c1ccc(NS(=O)(=O)c2cccs2)cc1	MsrA inh 5.7 | MsrA conf 7.5
O=C1C(Nc2cccc(O)c2)=C(N2CCCCC2)C(=O)c2ccccc21	MsrA inh 14 | MsrA conf inactive
CSc1cccc(NC(=O)/C=C/c2ccco2)c1	none
COCCNC(=S)N/N=C/c1ccc([N+](=O)[O-])cc1	none
C[C@H](NC(=O)C[C@@H]1C[C@@H]2c3cc(NC(=O)C4CCC4)ccc3O[C@@H]2[C@@H](CO)O1)c1ccccc1	none (no result: SKN-1 inh, p-CIP stab down, MsrA act, MT1-MMP act inh)
COC(=O)C1=C(C)N(C)C(=NCc2ccc(C(F)(F)F)cc2)NC1c1cccc(Cl)c1 (stereo not drawn)	none (no result: SKN-1 inh, p-CIP stab down, MsrA act, MT1-MMP act inh)
COC(=O)C1=C(C)N(C)C(=NCc2cc(OC)c(OC)c(OC)c2)NC1c1ccc(C(F)(F)F)cc1 (stereo not drawn)	none (no result: SKN-1 inh, p-CIP stab down, MsrA act, MT1-MMP act inh)
CN(C)/C=C1/NC(=S)NC1=O	MsrA inh 5.5 | MsrA conf 6.7
C[C@H]1COc2cccc(N3CCCC3)c2S(=O)(=O)N1	none (no result: SKN-1 inh, p-CIP stab down, MsrA act, MT1-MMP act inh)
O=C(N/N=C/c1ccc(N2CCOCC2)cc1)c1ccccc1NS(=O)(=O)c1cccs1	MsrA inh 8.0 | MsrA conf 7.0
CN(C)/N=C/c1ccc([N+](=O)[O-])cc1[N+](=O)[O-]	MsrA inh 7.7 | MsrA conf inactive
CCCCNc1ccc2c(c1)OC[C@H](CC(C)C)NS2(=O)=O	none (no result: SKN-1 inh, p-CIP stab down, MsrA act, MT1-MMP act inh)
Cc1c(OCc2ccc(C(=O)O)o2)ccc2c3c(c(=O)oc12)CCC3	MsrA inh 4.8 | MsrA conf inactive
CC1CCN(N=Nc2nc3c([nH]2)c(=O)n(C)c(=O)n3C)CC1	MsrA inh 7.8 (no result: p-CIP stab down) | MsrA conf 5.5
COc1ccccc1/C=N/NC(=O)c1sc(C)nc1C	MsrA inh 5.1 | MsrA conf inactive
CCNC(=S)N/N=C/c1cccs1	MsrA inh 5.5 | MsrA conf inactive
COC(=O)c1ccc(COc2ccc3c(C)c(C)c(=O)oc3c2C)o1	none (no result: SKN-1 inh, MsrA act, MsrA inh, MT1-MMP act inh)
COc1ccc(C(=O)N(CN2CCCC2=O)c2nccs2)cc1OC	MsrA inh 7.5 | MsrA conf 5.1
Cc1cc(C)nc(NC2=NCC(=O)N2c2ccc3c(c2)OCCO3)n1	MsrA inh 8.6 | MsrA conf 6.1
CN(C)/N=C/C=C1\CCC/C(=C/c2cccs2)C1=O	none
COc1ccc(/C=C/C(=O)Nc2cc(=O)n(C)c(=O)n2C)cc1	MsrA inh 5.0 | MsrA conf inactive
CC(Sc1ncc(C(F)(F)F)cc1Cl)C(=O)NC(N)=O (stereo not drawn)	MsrA inh 19 | MsrA conf 15
O=C(COc1ccccc1[N+](=O)[O-])N(Cc1ccccc1)c1ccccn1	MsrA inh 7.3 | MsrA conf inactive
CCOC(=O)C1=CCN(S(=O)(=O)c2cccc(Cl)c2)C1c1cccc(Br)c1 (stereo not drawn)	none (no result: SKN-1 inh, p-CIP stab down, MsrA act, MT1-MMP act inh)
COc1ccccc1C(=O)NC(=S)Nc1ccc(NC(=O)c2ccco2)cc1	MsrA inh 99 | MsrA conf inactive
CN1C(=O)[C@@]2(C3=C(CCCC3=O)OC3=C2C(=O)CC(C)(C)C3)c2ccccc21	none (no result: SKN-1 inh, p-CIP stab down, MsrA act, MT1-MMP act inh)
Cn1c(=O)c2[nH]c(N=NN3CCCCC3)nc2n(C)c1=O	none (no result: p-CIP stab down)
O=C(N/N=C/c1ccc(N2CCOCC2)s1)c1ccc(NS(=O)(=O)c2cccs2)cc1	MsrA inh 4.7 | MsrA conf inactive
COCCNC(=S)N(CCO)Cc1cc2cc3c(cc2[nH]c1=O)OCO3	MsrA inh 5.1 | MsrA conf 5.1
NC(=O)c1ccccc1N/C=C/C(=O)c1ccco1	none
CC(C)CC(=O)c1c(O)cc(O)c2c1OC1=C(C(=O)C(C)(C)C(=O)C1(C)C)C2CC(C)C (stereo not drawn)	none (no result: SKN-1 inh, p-CIP stab down, MsrA act, MT1-MMP act inh)
COc1ccc(/C=N\Nc2ncc(F)c(N3CCOCC3)n2)cc1OC	MsrA inh 4.7 | MsrA conf inactive
Cc1nonc1C(=O)N/N=C/c1ccc(O)c(O)c1	none
CCCN1C(=O)/C(=C/c2ccc(C)s2)NC1=S	none
COc1ccc(/C=C/C(=O)C2(O)CCCCC2)cc1OC	MsrA inh 5.3 | MsrA conf inactive
COc1ccc(S(=O)(=O)/N=C2\C=C(Nc3ccc(O)cc3)C(=O)c3ccccc32)cc1	MsrA inh 34.8 | MsrA conf 33.5
CC(C)=CC(=O)NCC1CCN(C(=O)C(=O)c2cc3ccccc3o2)CC1	none (no result: SKN-1 inh, p-CIP stab down, MsrA act, MT1-MMP act inh)
Cc1cc2nc[nH]c2cc1[N+](=O)[O-]	none
C/C(=N\N=C1\NC(=O)CC(C(=O)O)S1)c1cccs1 (stereo not drawn)	MsrA inh 5.0 | MsrA conf inactive
CCOC(=O)/C(C#N)=C/Nc1ccccc1OC(F)(F)F	MsrA inh 11.4 | MsrA conf 7.1
COCCNC(=S)N(CCCO)Cc1cc2cc3c(cc2[nH]c1=O)OCCO3	none
CCN1CCN(CCCNC(=O)c2cc3c(=O)[nH]c4ccccc4c3s2)CC1	none
CCOC(=O)C1=CCC(c2ccccc2)N(S(C)(=O)=O)C1 (stereo not drawn)	none (no result: SKN-1 inh, p-CIP stab down, MsrA act, MT1-MMP act inh)
Nc1ccn([C@@H]2O[C@H](C(=O)N3CCN(CCO)CC3)[C@@H](O)[C@H]2O)c(=O)n1	none (no result: SKN-1 inh, p-CIP stab down, MsrA act, MT1-MMP act inh)
CC(C)(C)S(=O)(=O)N1C[C@@H]2C(=C(CCO)C[C@@H]3C(=O)N(c4ccccc4)C(=O)[C@@H]32)[C@H]1CCO	none (no result: SKN-1 inh, p-CIP stab down, MsrA act, MT1-MMP act inh)
O=C(O)c1ccc(N2C(=O)/C(=C\c3ccccc3)N=C2c2ccccc2)cc1	none
O=C(NCCCN1CCOCC1)c1cc2c(=O)[nH]c3ccccc3c2s1	MsrA inh 5.3 | MsrA conf inactive
CCN(CC)c1ccc(-c2nnc(SCC(=O)N(CCOC)c3c(N)n(CC(C)C)c(=O)[nH]c3=O)o2)cc1	MsrA inh 5.3 (no result: p-CIP stab down) | MsrA conf inactive
CN(C)S(=O)(=O)c1ccc2nc(NC(=O)c3cccs3)sc2c1	MsrA inh 6.2 | MsrA conf 5.4
CC1(C)CC(=O)C=C(Nc2ccc(C(=O)O)cc2)C1	MsrA inh 7.0 | MsrA conf inactive
Cn1cc(/C=C(\NC(=O)c2ccccc2Cl)C(=O)N2CCOCC2)c2ccccc21	MsrA inh 6.3 | MsrA conf inactive
Cc1c(C(=O)N/N=C/c2cccs2)nc2ccccn12	MsrA inh 6.6 | MsrA conf 6.4
CCCCS(=O)(=O)N1CCCc2nc(-c3ccc(F)cc3)ccc21	none (no result: SKN-1 inh, p-CIP stab down, MsrA act, MT1-MMP act inh)
S=c1[nH]nc(-c2ccncc2)n1/N=C/C=C/c1ccco1	MsrA inh 7.1 | MsrA conf 4.9
N#CC(c1ccc(O)cc1)N1CCN(C(C#N)c2ccc(O)cc2)CC1 (stereo not drawn)	MsrA inh 5.0 (no result: p-CIP stab down) | MsrA conf inactive
COc1ccc(C(=O)/C=C/Nc2cc(C)on2)c(OC)c1	MsrA inh 7.4 | MsrA conf 5.5
Cc1nnc(SCC(=O)N/N=C/c2cc(Cl)c(O)c(Cl)c2)s1	MsrA inh 5.1 | MsrA conf 4.7
C[C@@H]1CN([C@H](C)CO)C(=O)CCCn2nncc2CO[C@@H]1CN(C)C(=O)Nc1ccccc1	none (no result: SKN-1 inh, p-CIP stab down, MsrA act, MT1-MMP act inh)
